Reference: publication PMC4553108 (Xenobiotica; the fate of foreign compounds in biological …, 2015)

How the values were obtained:
[1] = Stability of BI-94 in solution; assay type: physicochemical; details: for stability in solution: 10 μg/mL, up to 60 min
[2] = Stability / recovery of BI-94 in mouse plasma; assay type: in vitro ADME
In short: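 Mouse plasma (stored −80°C) spiked at 10 μg/mL, room temperature: undiluted, or diluted with one or nine volumes of water or 7.5 mM ammonium formate (pH 2.5). At 1, 20 and 60 min, extracted with four volumes MeOH and spun 16 000 × g for 10 min. Supernatant mixed 1:1 with 20% methanol in formate buffer. Post-extracted plasma was spiked after MeOH extraction. Analysed by LC-MS/MS, m/z 319.1→179.8; % recovery.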

[3] = Stability of BI-94 in monkey plasma; assay type: in vitro ADME; details: immediately after spiking (data not shown)
[4] = Stability of BI-94 in rat plasma; assay type: in vitro ADME; details: immediately after spiking (data not shown)
[5] = Stability of BI-94 in human plasma; assay type: in vitro ADME; details: immediately after spiking (data not shown)
[6] = GSH adduct formation in solution; assay type: in vitro ADME
[7] = NAC adduct formation in solution; assay type: in vitro ADME; details: deionized water, 30 min, direct MS; adducts of fragments of NAC and BI-94
In short: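 For structural identification, test compound (final 10 μg/mL) incubated 30 min in water with GSH or NAC, then analysed by direct LC-MS/MS and MS/MS. NAC adducts were screened by EMS-IDA-EPI (positive and negative ESI) only. GSH adducts were also screened by negative-mode precursor ion scans (m/z 254, 272) and by isotopic filtering with 1:1 GSH:[13C2,15N]-GSH.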

[8] = biological target: human serum albumin (HSA)-T3 peptide (Homo sapiens, UniProt P02768); assay: HSA-T3 peptide adduct formation in solution; assay type: in vitro ADME; details: deionized water, 30 min; MS/MS mass shifts +164 (A1) and +273 (A2)
[9] = system: Balb/c mice; assay: GSH and NAC adduct formation in vivo after intravenous dose to mice
[10] = GSH and NAC adduct formation in spiked mouse plasma; assay type: in vitro ADME
In short: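 Freshly collected blank mouse blood/plasma and frozen plasma spiked at 10 μg/mL and held 5 and 20 min at room temperature. One frozen-plasma set was fortified with 9.8 μM GSH before spiking. Samples extracted with four volumes MeOH and spun at 16 000 × g for 10 min. Supernatant was mixed 1:1 with 20% methanol in 7.5 mM ammonium formate (pH 2.5). GSH/NAC adducts quantified by negative-mode LC-MS/MS MRM.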

[11] = system: NCI 60 cell line panel; details: read-out: average GI50; average value in the NCI 60 cell line panel; cited from earlier work
[12] = water, after 60 min of incubation

human serum albumin (HSA)-T3 peptide, sequence (P02768 45-65 limits assumed): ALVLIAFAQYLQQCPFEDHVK

O=[N+]([O-])c1ccc(S(=O)(=O)Cc2ccccc2)c2nonc12 [BI-94, 4-(benzylsulfonyl)-7-(hydroxy(oxido)amino)-2,1,3-benzoxadiazole]
stability in the autosampler ([1]; 48 h in 50 % methanol in H2O reconstitution solution (data not shown)): stable
stability in solution ([1]; NaOH or various buffers at pHs 7–9, room temperature): not stable
stability in solution ([1]; water and various buffers at pHs 2.5–5, room temperature): stable
recovery from post-extracted plasma ([2]; blank plasma pre-treated with MeOH and formate buffer, after 60-min incubation): 100%
recovery from mouse plasma ([2]; immediately after spiking, plasma diluted with one or nine volumes of H2O): below detection limit
recovery from mouse plasma ([2]; immediately after spiking, undiluted mouse plasma, 10 μg/mL): below detection limit
recovery from mouse plasma ([2]; nine volume dilution with 7.5 mM NH4-formate buffer (pH 2.5)): completely recovered
recovery from mouse plasma ([2]; one volume dilution with 7.5 mM NH4-formate buffer (pH 2.5), 60 min of incubation): 10%
recovery from mouse plasma ([2]; one volume dilution with 7.5 mM NH4-formate buffer (pH 2.5), immediate): 62%
recovery from post-extracted plasma ([2]; plasma pretreated with MeOH, after 60-min incubation): 20%
recovery from post-extracted plasma ([2]; plasma pretreated with MeOH, immediately after spiking): 100%
recovery from plasma [3]: < 1%
recovery from plasma [4]: < 1%
recovery from plasma [5]: < 1%
BI-94 depleted on incubation with GSH ([6]; NH4-formate buffer of pH 2.5, over 1 h): 14%
decrease in BI-94 peak area on incubation with GSH ([6]; PBS, within 5 min of incubation): 94.5%
GSH adducts detected ([6]; deionized water, 30 min, direct MS, adducts with a fragment of BI-94): two adducts
decrease in BI-94 peak area on incubation with GSH [6, 12]: 64%
increase in peak area of A1 and A2 GSH adducts [6, 12]: 6 fold
NAC adducts detected [7]: three NAC adducts
adduct formation with HSA-T3 peptide, site [8]: forms adducts with albumin at the Cys34 position
time within which all three mice died after BI-94 administration ([9]; 10 mg/kg intravenous dose, male Balb/c mice (n = 3)): ≤ 2 h
BI-94 adducts with GSH (A1 and A2) and NAC (A1 and A2) in plasma in vivo ([9]; plasma 5 and 60 min after 10 mg/kg intravenous dose to mice): detected
GSH adducts (A1 and A2) and NAC adduct (A1) in spiked plasma ([10]; blank plasma freshly collected from mice, 10 μg/mL): detected
GSH and NAC adducts in spiked plasma ([10]; frozen blank mouse plasma): none of the adducts
GI50 [11]: 22.9 µM
